# Measurements as given in ChEMBL document CHEMBL1155222, “Synthesis and anticancer activity of N-bis(trifluoromethyl)alkyl-N'-thiazolyl and N-bis(trifluoromethyl)alkyl-N'-benzothiazolyl ureas” (2009).
# Experiments:
# Format in all cases: functional
# [1] = system: UO-31; assay: Anticancer activity against human UO31 cells after 48 hrs by sulforhodamine B assay; details: UO-31, 48 h
# In short: (§1)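 NCI 60-cell-line panel; cells grown in RPMI 1640 with 5% FBS and 2 mM L-glutamine, plated at 5000–40,000 cells/well and preincubated 24 h at 37 °C, 5% CO2. Compounds came from DMSO stocks diluted in medium with gentamicin and were tested at five final concentrations, 10^-4 to 10^-8 M, for 48 h. Cells were fixed with TCA, stained with SRB and read at 515 nm. GI50, TGI and LC50 were derived as log molar values.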
# [2] = system: MDA-N; assay: Anticancer activity against human MDA-N cells after 48 hrs by sulforhodamine B assay
# In short: (§2)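 NCI 60-cell-line screen. Cells grown in RPMI 1640 with 5% FBS and 2 mM L-glutamine, plated at 5000–40,000 cells/well, and preincubated 24 h at 37 °C under 5% CO2. Compounds were taken from DMSO stocks and tested at five final concentrations, 10^-4 to 10^-8 M, for 48 h. Cells were TCA-fixed, stained with 0.4% SRB, and read at 515 nm. GI50, TGI and LC50 were derived as log molar values.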
# [3] = system: SF-539; assay: Anticancer activity against human SF539 cells after 48 hrs by sulforhodamine B assay; details: SF-539, 48 h; in short: as §2
# [4] = system: SW-620; assay: Anticancer activity against human SW620 cells after 48 hrs by sulforhodamine B assay; details: SW-620, 48 h; in short: as §1
# [5] = system: MOLT-4; assay: Anticancer activity against human MOLT4 cells after 48 hrs by sulforhodamine B assay; details: MOLT-4, 48 h; in short: as §2
# [6] = system: MDA-MB-435; assay: Anticancer activity against human MDA-MB-435 cells after 48 hrs by sulforhodamine B assay; details: MDA-MB-435, 48 h; in short: as §2
# [7] = system: A498; assay: Anticancer activity against human A498 cells after 48 hrs by sulforhodamine B assay; details: A498, 48 h; in short: as §2
# [8] = system: RXF 393; assay: Anticancer activity against human RXF393 cells after 48 hrs by sulforhodamine B assay; details: RXF 393, 48 h; in short: as §2
# [9] = system: M14; assay: Anticancer activity against human M14 cells after 48 hrs by sulforhodamine B assay; details: M14, 48 h; in short: as §2
# [10] = system: HOP-62; assay: Anticancer activity against human HOP62 cells after 48 hrs by sulforhodamine B assay; details: HOP-62, 48 h; in short: as §2
# [11] = system: HCT-15; assay: Anticancer activity against human HCT15 cells after 48 hrs by sulforhodamine B assay; details: HCT-15, 48 h; in short: as §2
# [12] = system: K562; assay: Anticancer activity against human K562 cells after 48 hrs by sulforhodamine B assay; details: K562, 48 h; in short: as §2
# [13] = system: A549; assay: Anticancer activity against human A549 cells after 48 hrs by sulforhodamine B assay; details: A549, 48 h; in short: as §2
# [14] = system: SK-MEL-5; assay: Anticancer activity against human SK-MEL-5 cells after 48 hrs by sulforhodamine B assay; details: SK-MEL-5, 48 h; in short: as §2
# [15] = system: HCT-116; assay: Anticancer activity against human HCT116 cells after 48 hrs by sulforhodamine B assay; details: HCT-116, 48 h; in short: as §2
# [16] = system: OVCAR-4; assay: Anticancer activity against human OVCAR4 cells after 48 hrs by sulforhodamine B assay; details: OVCAR-4, 48 h; in short: as §2
# [17] = system: COLO 205; assay: Anticancer activity against human COLO205 cells after 48 hrs by sulforhodamine B assay; details: COLO 205, 48 h; in short: as §2
# [18] = system: DU-145; assay: Anticancer activity against human DU145 cells after 48 hrs by sulforhodamine B assay; details: DU-145, 48 h; in short: as §2
# [19] = system: SN12C; assay: Anticancer activity against human SN12C cells after 48 hrs by sulforhodamine B assay; in short: as §1
# [20] = system: NCI-H522; assay: Anticancer activity against human NCI-H522 cells after 48 hrs by sulforhodamine B assay; details: NCI-H522, 48 h; in short: as §2
# [21] = system: SNB-75; assay: Anticancer activity against human SNB75 cells after 48 hrs by sulforhodamine B assay; details: SNB-75, 48 h; in short: as §1
# [22] = system: NCI/ADR-RES; assay: Anticancer activity against human NCI/ADR-RES cells after 48 hrs by sulforhodamine B assay; in short: as §2
# [23] = system: IGROV-1; assay: Anticancer activity against human IGROV1 cells after 48 hrs by sulforhodamine B assay; details: IGROV-1, 48 h; in short: as §2
# [24] = system: OVCAR-5; assay: Anticancer activity against human OVCAR5 cells after 48 hrs by sulforhodamine B assay; details: OVCAR-5, 48 h; in short: as §2
# [25] = system: KM12; assay: Anticancer activity against human KM12 cells after 48 hrs by sulforhodamine B assay; details: KM12, 48 h; in short: as §2
# [26] = system: UACC-62; assay: Anticancer activity against human UACC62 cells after 48 hrs by sulforhodamine B assay; details: UACC-62, 48 h; in short: as §1
# [27] = system: MCF7; assay: Anticancer activity against human MCF7 cells after 48 hrs by sulforhodamine B assay; details: MCF7, 48 h; in short: as §2
# [28] = system: Malme-3M; assay: Anticancer activity against human MALME-3M cells after 48 hrs by sulforhodamine B assay; in short: as §2
# [29] = system: CAKI-1; assay: Anticancer activity against human Caki1 cells after 48 hrs by sulforhodamine B assay; details: CAKI-1, 48 h; in short: as §2
# [30] = system: PC-3; assay: Anticancer activity against human PC3 cells after 48 hrs by sulforhodamine B assay; details: PC-3, 48 h; in short: as §2
# [31] = system: UACC-257; assay: Anticancer activity against human UACC257 cells after 48 hrs by sulforhodamine B assay; details: UACC-257, 48 h; in short: as §1
# [32] = system: OVCAR-8; assay: Anticancer activity against human OVCAR8 cells after 48 hrs by sulforhodamine B assay; details: OVCAR-8, 48 h; in short: as §2
# [33] = system: HT-29; assay: Anticancer activity against human HT-29 cells after 48 hrs by sulforhodamine B assay; details: HT-29, 48 h; in short: as §2
# [34] = system: NCI-H460; assay: Anticancer activity against human NCI-H460 cells after 48 hrs by sulforhodamine B assay; details: NCI-H460, 48 h; in short: as §2
# [35] = system: SK-MEL-28; assay: Anticancer activity against human SK-MEL-28 cells after 48 hrs by sulforhodamine B assay; details: SK-MEL-28, 48 h; in short: as §2
# [36] = system: NCI-H226; assay: Anticancer activity against human NCI-H226 cells after 48 hrs by sulforhodamine B assay; details: NCI-H226, 48 h; in short: as §2
# [37] = system: MDA-MB-231; assay: Anticancer activity against human MDA-MB-231 cells after 48 hrs by sulforhodamine B assay; details: MDA-MB-231, 48 h; in short: as §2
# [38] = system: EKVX; assay: Anticancer activity against human EKVX cells after 48 hrs by sulforhodamine B assay; in short: as §2
# [39] = system: T47D; assay: Anticancer activity against human T47D cells after 48 hrs by sulforhodamine B assay; in short: as §1
# [40] = system: U-251; assay: Anticancer activity against human U251 cells after 48 hrs by sulforhodamine B assay; details: U-251, 48 h; in short: as §1
# [41] = system: SR; assay: Anticancer activity against human SR cells after 48 hrs by sulforhodamine B assay; in short: as §1
# [42] = system: OVCAR-3; assay: Anticancer activity against human OVCAR-3 cells after 48 hrs by sulforhodamine B assay; details: OVCAR-3, 48 h; in short: as §2
# [43] = system: SF-268; assay: Anticancer activity against human SF268 cells after 48 hrs by sulforhodamine B assay; details: SF-268, 48 h; in short: as §2
# [44] = Anticancer activity against human Hs 578T cells after 48 hrs by sulforhodamine B assay; in short: as §2
smiles,measurement,setting,value
CNC(=O)Nc1ccccc1,GI50,[1],100 µM
same,GI50,[2],100 µM
same,GI50,[3],100 µM
same,GI50,[4],100 µM
same,GI50,[5],100 µM
same,GI50,[6],100 µM
same,GI50,[7],100 µM
same,GI50,[8],100 µM
same,GI50,[9],100 µM
same,GI50,[10],100 µM
same,GI50,[11],100 µM
same,GI50,[12],100 µM
same,GI50,[13],100 µM
same,GI50,[14],100 µM
same,GI50,[15],100 µM
same,GI50,[16],100 µM
same,GI50,[17],100 µM
same,GI50,[18],100 µM
same,GI50,[19],100 µM
same,GI50,[20],100 µM
same,GI50,[21],74.1 µM
same,GI50,[22],100 µM
same,GI50,[23],100 µM
same,GI50,[24],100 µM
same,GI50,[25],100 µM
same,GI50,[26],100 µM
same,GI50,[27],100 µM
same,GI50,[28],100 µM
same,GI50,[29],100 µM
same,GI50,[30],100 µM
same,GI50,[31],100 µM
same,GI50,[32],100 µM
same,GI50,[33],100 µM
same,GI50,[34],100 µM
same,GI50,[35],100 µM
same,GI50,[36],100 µM
same,GI50,[37],100 µM
same,GI50,[38],100 µM
same,GI50,[39],100 µM
same,GI50,[40],100 µM
same,GI50,[41],100 µM
same,GI50,[42],100 µM
same,GI50,[43],100 µM
same,GI50,[44],100 µM
